Experimental data from different studies.
Lines come from different studies, so protocols differ.
ALOX5: Polyunsaturated fatty acid 5-lipoxygenase (ALOX5, Homo sapiens, UniProt P09917)
HDAC8: Histone deacetylase 8 (HDAC8, Homo sapiens, UniProt Q9BY41)
TACR2: Substance-K receptor (TACR2, Homo sapiens, UniProt P21452)
OPRM1: Mu-type opioid receptor (OPRM1, Homo sapiens, UniProt P35372)
HTR1D: 5-hydroxytryptamine receptor 1D (HTR1D, Homo sapiens, UniProt P28221)

SMILES | target | test | system | setting | inhibition [%]
O=c1occcc1O | ALOX5 | enzyme activity, inhibitor, fluorescence | – | 1 mM | > 70
C/C=C(/C)C(=O)O[C@@H]1[C@H](OC(C)=O)c2c(ccc3ccc(=O)oc23)OC1(C)C | HDAC8 | enzyme activity, inhibitor | – | 10 µM | 40.9
O=C1N=C(N2CCCCN2)S/C1=C\c1ccc(F)cc1O | TACR2 | ligand displacement, radioligand | – | 10 µM | < 10
CCc1c(O)c(=S)ccn1CC | ALOX5 | enzyme activity, inhibitor, fluorescence | – | 1 mM | > 70
COC(=O)[C@]1(O)C[C@@H](O)[C@@H](O)[C@H](OC(=O)/C=C/c2ccc(O)c(O)c2)C1 | HDAC8 | enzyme activity, inhibitor | – | 10 µM | 60.5
Cc1occc(=S)c1O | ALOX5 | enzyme activity, inhibitor, fluorescence | – | 1 mM | > 70
Oc1cccc(Nc2nc(-c3ccc(F)cc3F)cs2)c1 | OPRM1 | ligand displacement | – | 10 µM | 14.2
CCN(CC)c1ccc(C2Nc3ccc(C(=O)c4ccccc4)cc3NC3=C2C(=O)CC(C)(C)C3)cc1 (stereo not shown) | HTR1D | ligand displacement, radioligand | – | 10 µM | 25
O=c1c(O[C@@H]2O[C@H](CO)[C@@H](O)[C@H](O)[C@H]2O)c(-c2ccc(O)cc2)oc2cc(O)cc(O)c12 | HDAC8 | enzyme activity, inhibitor | – | 10 µM | 14.8
O=C(c1ccc(F)cc1)N(Cc1ccccc1)C1CCCCC1 | OPRM1 | ligand displacement | – | 10 µM | 6
CCCNc1nc2ccccc2n1Cc1ccc(Cl)cc1 | HTR1D | cell-free assay | – | 10 µM | -20.3
CCN1CCN(Cc2ccc(NC(=O)c3ccc(C)c(/C=C/c4cnc5[nH]ccc5c4OC)c3)cc2C(F)(F)F)CC1 | Mitogen-activated protein kinase kinase kinase 4 (MAP3K4, Homo sapiens, UniProt Q9Y6R4) | target engagement in cells, inhibitor, chemoproteomics | A-375 | 50 nM | -0.65
COc1cc2c3c(c1OC)-c1cc4c(cc1CC3N(C)CC2c1ccccc1)OCO4 (stereo not shown) | HTR1D | ligand displacement, radioligand | – | 10 µM | < 50
CC(=O)OC1c2c(ccc3ccc(=O)oc23)OC(C)(C)C1OC(=O)C(C)(O)C(C)O (stereo not shown) | HDAC8 | enzyme activity, inhibitor | – | 10 µM | 41.2
COc1cc(NC(C)=O)c(Cl)cc1C(=O)Nc1nccs1 | TACR2 | cell-free assay | – | 10 µM | 20
CCOC(=O)C1=C(C)NC(c2ccccc2)=C(C(=O)OCc2ccccc2)C1C#Cc1ccccc1 (stereo not shown) | Adenosine receptor A3 (Mus musculus, UniProt Q61618) | ligand displacement, radioligand | – | 10 µM, cell membranes | 32
